Results published in ChEMBL document CHEMBL2384907, “Identification of substituted pyrimido[5,4-b]indoles as selective Toll-like receptor 4 ligands” (J Med Chem, 2013).
Calls of active or inactive are those of the source.

Assays:
[1] = target: Toll-like receptor 4 (Homo sapiens) (UniProt O00206); assay: Activation of TLR4 in human PBMC cells assessed as AUC of IL8 release at 10 uM after 18 hrs by ELISA relative to N-cyclohexyl-2-(4-oxo-3-phenyl-4,5-dihydro-3H-pyrimido[5,4-b]indol-2-ylthio)acetamide; assay type: cell-based
Chain of Toll-like receptor 4 (Homo sapiens) (O00206 whole entry): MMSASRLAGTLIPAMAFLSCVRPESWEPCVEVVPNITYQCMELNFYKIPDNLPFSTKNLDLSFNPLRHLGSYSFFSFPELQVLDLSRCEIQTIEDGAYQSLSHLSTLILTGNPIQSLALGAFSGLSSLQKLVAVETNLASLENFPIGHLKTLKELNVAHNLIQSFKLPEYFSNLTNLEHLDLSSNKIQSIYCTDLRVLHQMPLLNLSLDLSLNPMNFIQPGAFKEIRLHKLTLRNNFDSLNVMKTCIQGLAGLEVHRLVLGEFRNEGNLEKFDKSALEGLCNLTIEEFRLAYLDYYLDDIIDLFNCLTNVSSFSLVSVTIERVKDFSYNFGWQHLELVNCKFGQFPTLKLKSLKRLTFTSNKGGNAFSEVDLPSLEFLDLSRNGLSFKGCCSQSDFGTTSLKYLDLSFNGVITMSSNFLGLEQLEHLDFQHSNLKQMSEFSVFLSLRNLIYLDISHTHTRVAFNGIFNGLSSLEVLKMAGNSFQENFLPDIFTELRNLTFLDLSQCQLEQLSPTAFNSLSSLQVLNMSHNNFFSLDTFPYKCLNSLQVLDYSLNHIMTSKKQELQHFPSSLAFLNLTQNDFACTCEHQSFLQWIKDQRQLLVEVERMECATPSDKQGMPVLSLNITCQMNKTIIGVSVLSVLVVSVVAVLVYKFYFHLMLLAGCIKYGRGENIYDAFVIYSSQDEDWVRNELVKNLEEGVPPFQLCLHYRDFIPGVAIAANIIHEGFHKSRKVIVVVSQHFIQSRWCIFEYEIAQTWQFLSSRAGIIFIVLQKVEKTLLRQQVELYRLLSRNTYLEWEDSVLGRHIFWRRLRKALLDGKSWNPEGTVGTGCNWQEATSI
Procedure, shortened: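 Human PBMC from buffy coats, 1 × 10^6/mL in complete RPMI, 18 h at 37 °C, 5% CO2 with compound at 10 μM; IL-8 in supernatant by ELISA, normalized to reference hit set at 100. LPS 10 ng/mL positive control.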

[2] = target: T1, Toll-like receptor 4 (Mus musculus) (UniProt Q9QUK6); assay: Activation of mouse TLR4 transfected in HEK293 cells after 18 hrs by SEAP assay relative to N-cyclohexyl-2-(4-oxo-3-phenyl-4,5-dihydro-3H-pyrimido[5,4-b]indol-2-ylthio)acetamide; assay type: cell-based
T1 sequence (whole entry): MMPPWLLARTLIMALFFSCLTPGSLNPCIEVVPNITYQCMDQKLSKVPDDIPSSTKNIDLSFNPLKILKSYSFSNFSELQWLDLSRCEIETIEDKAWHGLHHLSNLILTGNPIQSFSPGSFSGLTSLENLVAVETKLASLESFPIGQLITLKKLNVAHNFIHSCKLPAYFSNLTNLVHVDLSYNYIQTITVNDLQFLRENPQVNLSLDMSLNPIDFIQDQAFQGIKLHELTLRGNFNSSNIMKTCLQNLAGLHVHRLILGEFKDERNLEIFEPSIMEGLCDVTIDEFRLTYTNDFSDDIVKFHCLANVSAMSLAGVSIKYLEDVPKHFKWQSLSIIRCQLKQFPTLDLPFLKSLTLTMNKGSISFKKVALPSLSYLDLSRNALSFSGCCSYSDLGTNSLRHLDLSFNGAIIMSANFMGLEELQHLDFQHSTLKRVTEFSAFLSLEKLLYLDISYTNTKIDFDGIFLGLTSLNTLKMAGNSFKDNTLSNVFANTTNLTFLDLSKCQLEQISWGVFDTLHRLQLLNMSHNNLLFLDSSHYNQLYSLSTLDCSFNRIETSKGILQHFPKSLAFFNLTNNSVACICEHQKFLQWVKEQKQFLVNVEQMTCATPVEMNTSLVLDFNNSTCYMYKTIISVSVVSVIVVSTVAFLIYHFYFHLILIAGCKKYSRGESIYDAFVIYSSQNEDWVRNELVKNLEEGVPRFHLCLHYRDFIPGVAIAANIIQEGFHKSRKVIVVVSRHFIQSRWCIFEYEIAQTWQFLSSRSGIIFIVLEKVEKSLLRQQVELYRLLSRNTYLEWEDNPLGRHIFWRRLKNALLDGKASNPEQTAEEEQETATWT
Procedure, shortened: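 Mouse TLR4 HEK-Blue cells (2.5 × 10^4/well) given titrated doses 312 nM–10 μM for 18 h, 0.5% DMSO vehicle; SEAP at 630 nm. Percent-activity curves, AUC by trapezoid method, normalized to reference hit set at 100. LPS 10 ng/mL control.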

[3] = target: T1, Toll-like receptor 4 (Mus musculus); assay: Activation of TLR4-mediated type 1 IFN release in C57BL/6 mouse BMDC cells after overnight incubation by luciferase reporter gene assay; assay type: cell-based
Procedure, shortened: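 Wild-type BMDC incubated overnight with graded concentrations (0.5% DMSO vehicle); 50 μL supernatant put on L929-ISRE luciferase reporter cells (5 × 10^4/well, DMEM-10) for 6 h; luciferase read, quantified against mouse IFN-β standard. Mean ± SEM of triplicates, two independent experiments.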

[4] = target: T1, Toll-like receptor 4 (Mus musculus); assay: Activation of mouse TLR4 transfected in HEK293 cells assessed as NFkappaB activation after 20 to 24 hrs by SEAP assay; assay type: cell-based
Procedure, shortened: (§1)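 Human or mouse TLR4 HEK-Blue cells (2.5 × 10^4/well) incubated with graded concentrations for 20–24 h; NFκB-driven SEAP in culture supernatant measured colorimetrically.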

[5] = target: Toll-like receptor 4 (Homo sapiens) (UniProt O00206); assay: Activation of human TLR4 transfected in HEK293 cells assessed as NFkappaB activation after 20 to 24 hrs by SEAP assay; assay type: cell-based; procedure, shortened: as §1
[6] = target: T2, Toll-like receptor 9 (Homo sapiens) (UniProt Q9NR96); assay: Activation of human TLR9 transfected in HEK293 cells at 10 uM after 20 to 24 hrs by SEAP assay; assay type: cell-based
T2 sequence (whole entry): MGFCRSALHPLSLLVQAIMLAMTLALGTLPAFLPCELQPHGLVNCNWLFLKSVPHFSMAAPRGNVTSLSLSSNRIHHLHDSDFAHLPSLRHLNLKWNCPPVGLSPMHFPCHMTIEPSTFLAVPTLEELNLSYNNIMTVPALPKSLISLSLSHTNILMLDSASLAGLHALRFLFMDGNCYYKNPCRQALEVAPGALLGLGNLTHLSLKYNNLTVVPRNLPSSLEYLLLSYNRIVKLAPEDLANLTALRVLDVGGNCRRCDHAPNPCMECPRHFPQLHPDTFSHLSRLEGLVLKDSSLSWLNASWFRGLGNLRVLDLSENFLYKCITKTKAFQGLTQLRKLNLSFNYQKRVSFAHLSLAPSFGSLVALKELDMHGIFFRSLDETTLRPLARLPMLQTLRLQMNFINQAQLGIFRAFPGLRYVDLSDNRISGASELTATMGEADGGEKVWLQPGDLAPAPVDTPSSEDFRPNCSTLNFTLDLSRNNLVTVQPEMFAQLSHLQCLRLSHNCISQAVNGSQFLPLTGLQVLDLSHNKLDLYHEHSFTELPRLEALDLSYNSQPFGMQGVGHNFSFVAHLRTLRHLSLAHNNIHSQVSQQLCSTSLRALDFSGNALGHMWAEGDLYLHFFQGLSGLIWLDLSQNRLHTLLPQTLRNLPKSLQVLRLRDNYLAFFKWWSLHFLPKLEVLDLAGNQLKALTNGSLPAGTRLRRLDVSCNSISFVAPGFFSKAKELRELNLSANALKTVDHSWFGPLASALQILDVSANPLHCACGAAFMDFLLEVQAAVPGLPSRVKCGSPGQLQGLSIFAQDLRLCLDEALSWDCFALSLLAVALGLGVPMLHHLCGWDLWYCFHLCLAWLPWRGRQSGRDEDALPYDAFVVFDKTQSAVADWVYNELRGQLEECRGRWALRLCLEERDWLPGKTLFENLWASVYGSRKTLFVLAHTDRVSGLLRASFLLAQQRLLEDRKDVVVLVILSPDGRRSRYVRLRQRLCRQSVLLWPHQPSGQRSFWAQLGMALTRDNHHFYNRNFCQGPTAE

[7] = target: Toll-like receptor 5 (Homo sapiens) (UniProt O60602); assay: Activation of human TLR5 transfected in HEK293 cells at 10 uM after 20 to 24 hrs by SEAP assay; assay type: cell-based
Chain of Toll-like receptor 5 (Homo sapiens) (O60602 whole entry): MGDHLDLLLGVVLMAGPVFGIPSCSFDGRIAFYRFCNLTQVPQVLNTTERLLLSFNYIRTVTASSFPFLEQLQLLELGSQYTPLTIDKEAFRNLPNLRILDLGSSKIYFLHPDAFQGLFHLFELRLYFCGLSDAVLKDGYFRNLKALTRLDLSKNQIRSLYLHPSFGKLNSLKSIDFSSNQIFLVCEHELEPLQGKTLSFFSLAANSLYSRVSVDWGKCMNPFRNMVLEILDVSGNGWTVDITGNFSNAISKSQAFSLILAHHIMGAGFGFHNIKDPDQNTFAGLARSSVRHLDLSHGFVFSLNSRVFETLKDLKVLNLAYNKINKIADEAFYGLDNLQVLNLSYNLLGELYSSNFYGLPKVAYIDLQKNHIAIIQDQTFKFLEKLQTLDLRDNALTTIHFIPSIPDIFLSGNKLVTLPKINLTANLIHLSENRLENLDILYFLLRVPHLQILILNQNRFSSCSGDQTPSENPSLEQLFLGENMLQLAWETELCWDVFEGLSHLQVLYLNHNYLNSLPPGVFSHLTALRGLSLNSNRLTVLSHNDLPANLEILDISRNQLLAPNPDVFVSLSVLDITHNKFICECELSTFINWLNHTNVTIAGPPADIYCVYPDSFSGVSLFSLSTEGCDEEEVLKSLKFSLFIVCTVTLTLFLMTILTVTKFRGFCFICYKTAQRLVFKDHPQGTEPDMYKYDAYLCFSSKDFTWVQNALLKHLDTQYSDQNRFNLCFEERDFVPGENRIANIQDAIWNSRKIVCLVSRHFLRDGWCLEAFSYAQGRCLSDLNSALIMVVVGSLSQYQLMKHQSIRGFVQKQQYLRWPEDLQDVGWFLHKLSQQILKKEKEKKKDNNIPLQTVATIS

[8] = target: Toll-like receptor 4/MD-2/CD14 (Homo sapiens) (UniProt O00206+Q9Y6Y9+P08571); assay: Activation of human TLR4/MD-2/CD14 transfected in HEK293 cells at 10 uM after 20 to 24 hrs by SEAP assay; assay type: cell-based
[9] = target: Toll-like receptor 4/MD-2/CD14 (Mus musculus) (UniProt Q9QUK6+Q9JHF9+P10810); assay: Activation of mouse TLR4/MD-2/CD14 complex in HEK293 cells assessed as NFkappaB activation by SEAP assay in presence of LPS-RS

Measured: Activity

O=C(CSc1nc2c([nH]c3ccccc32)c(=O)n1-c1ccccc1)NC1CCCCC1
active: [3] Dose-dependent effect | [4] Dose-dependent effect | [5] Dose-dependent effect | [8] | [9] Dose-dependent effect
100%: [1] | [2]
inactive: [6] | [7]
